Data set [1] can be described thus: Fraction unbound in monkey plasma by equillibrium dialysis method. As to conditions: rhesus monkey. Type of data set: ADME, cell-free, Macaca mulatta. Put shortly:
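Plasma unbound fraction by equilibrium dialysis.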

In data set [2] the target is T1, Calcitonin gene-related peptide type 1 receptor (Homo sapiens, UniProt O60894+Q16602). The data set is described as follows: Displacement of [125I]-hCGRP from human CGRP receptor expressed in HEK293 cells. Type of data set: cell-based. Put shortly:
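Ki for inhibition of 125I-hCGRP binding; membranes from HEK293 cells stably expressing human CLR/RAMP1; replicate number given per value.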
A general note: Displacement assays read how much labelled ligand stays bound in the presence of the test substance.

A short description of data set [3]: Lipophilicity, log D of the compound at pH 7.0 by HPLC analysis. The data set is classed as physicochemical. As to conditions: buffer. Put shortly: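 logD measured by HPLC at pH 7.0.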
Data set [4] in a line: Drug uptake in iv dosed rhesus monkey cerebellum after 80 mins. Type of data set: ADME, organism-based, Macaca mulatta. As to conditions: in vivo. A digest of the protocol:
(§1)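 Anesthetized rhesus monkeys given [11C]-tracer i.v.; PET specific uptake value (SUV) read in cerebellum or white matter at 80 min postdose.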

Data set [5] is described as follows: Ratio of AUC in rhesus monkey CSF to AUC in rhesus monkey plasma. The data set is classed as ADME, Macaca mulatta. Put shortly:
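Cisterna magna-ported rhesus monkeys dosed; CSF AUC divided by plasma AUC.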

For data set [6], the system named is CGRP receptor (Macaca mulatta). The data set is described as follows: Ratio of drug uptake in iv dosed rhesus monkey cerebellum to drug uptake in iv dosed rhesus monkey white matter. As to conditions: in vivo.
Data set [7] in a line: Drug uptake in iv dosed rhesus monkey white matter after 80 mins. Type of data set: ADME, organism-based, Macaca mulatta. The note with it: in vivo. Put shortly: as §1
A short description of data set [8]: Apparent passive permeability across pig LLC-PK1 cells. Type of data set: ADME, cell-based, Sus scrofa. Put shortly:
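Permeability measured in control LLC-PK1 cells.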

The species entered for a further data set is Macaca mulatta. The data set is described as follows: Binding affinity to rhesus monkey cerebellum CGRP receptor. Type of data set: tissue-based.
The target in another data set is MDR1 (ABCB1) (Homo sapiens, UniProt P08183). Description: Efflux ratio of human MDR1-mediated drug transport from basolateral to apical side over apical to basolateral side in pig LLC cells expressing human MDR1 at 5 uM. The data set is classed as ADME, cell-based. As to conditions: LLC-PK1. A digest of the protocol:
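P-gp transport ratio BA/AB in LLC-MDR1 cells, test compound at 5 μM.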

For data set [9], the target named is Calcitonin gene-related peptide type 1 receptor (Homo sapiens) (UniProt Q16602). The data set is described as follows: Ratio of Bmax to Ki for human CGRP receptor expressed in HEK293 cells. Type of data set: cell-based.
Data set [10] concerns the target T1, Calcitonin gene-related peptide type 1 receptor. The data set is described as follows: Antagonist activity at CGRP receptor (unknown origin) by cell based cAMP assay in presence of human serum. The data set is classed as functional. A digest of the protocol: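 cAMP functional antagonism measured with 50% human serum added.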
In data set [11] the target is Calcitonin gene-related peptide type 1 receptor (Homo sapiens) (UniProt Q16602). Description: Ratio of IC50 for CGRP receptor (unknown origin) to IC50 for CGRP receptor (unknown origin) in presence of human serum.
The nature of data set [12]: Binding affinity to rhesus monkey CGRP receptor by radioligand binding assay. Also noted: species or system Macaca mulatta.
Data set [13] has as its target T1, Calcitonin gene-related peptide type 1 receptor. Description: Antagonist activity at CGRP receptor (unknown origin) by cell based cAMP assay. Type of data set: functional.
Data set [14] is described as follows: Fraction unbound in rhesus monkey CSF. The data set is classed as ADME, Macaca mulatta, Cerebrospinal fluid.

MDR1 (ABCB1), sequence (P08183 whole entry): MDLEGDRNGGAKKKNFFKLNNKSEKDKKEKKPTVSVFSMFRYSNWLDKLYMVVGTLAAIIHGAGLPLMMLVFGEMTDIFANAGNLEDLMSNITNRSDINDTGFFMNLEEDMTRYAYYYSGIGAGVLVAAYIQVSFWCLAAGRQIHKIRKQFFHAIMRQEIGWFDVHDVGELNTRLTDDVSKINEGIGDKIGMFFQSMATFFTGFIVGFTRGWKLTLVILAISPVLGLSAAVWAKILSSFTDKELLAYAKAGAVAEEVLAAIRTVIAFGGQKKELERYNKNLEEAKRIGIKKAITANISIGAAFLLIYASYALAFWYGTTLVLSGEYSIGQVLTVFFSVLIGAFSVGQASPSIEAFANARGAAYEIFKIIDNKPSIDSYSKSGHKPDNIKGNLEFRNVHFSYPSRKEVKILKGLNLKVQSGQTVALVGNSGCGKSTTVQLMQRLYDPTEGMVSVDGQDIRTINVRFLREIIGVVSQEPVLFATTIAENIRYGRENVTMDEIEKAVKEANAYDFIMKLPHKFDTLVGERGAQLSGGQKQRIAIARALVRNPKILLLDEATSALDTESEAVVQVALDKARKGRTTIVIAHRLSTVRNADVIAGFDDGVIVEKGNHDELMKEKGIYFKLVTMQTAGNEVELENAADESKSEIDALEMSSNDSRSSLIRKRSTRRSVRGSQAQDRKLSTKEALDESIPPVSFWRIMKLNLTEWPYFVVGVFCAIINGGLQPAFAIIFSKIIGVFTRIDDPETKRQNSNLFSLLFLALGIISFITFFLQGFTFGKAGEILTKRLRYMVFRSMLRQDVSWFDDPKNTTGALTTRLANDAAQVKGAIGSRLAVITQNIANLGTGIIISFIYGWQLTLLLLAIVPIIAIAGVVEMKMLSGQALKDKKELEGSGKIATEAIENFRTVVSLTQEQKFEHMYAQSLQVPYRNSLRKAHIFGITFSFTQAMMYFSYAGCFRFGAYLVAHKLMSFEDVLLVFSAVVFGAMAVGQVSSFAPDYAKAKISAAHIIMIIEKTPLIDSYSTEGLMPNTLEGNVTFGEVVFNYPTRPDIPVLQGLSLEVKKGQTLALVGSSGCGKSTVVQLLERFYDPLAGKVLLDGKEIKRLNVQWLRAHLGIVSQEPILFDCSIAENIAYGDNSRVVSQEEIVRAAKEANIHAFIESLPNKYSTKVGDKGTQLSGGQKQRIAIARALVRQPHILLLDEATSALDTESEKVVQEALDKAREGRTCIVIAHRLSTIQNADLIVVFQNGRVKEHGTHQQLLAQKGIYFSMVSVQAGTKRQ
T1 sequence (Q16602 whole entry, one chain of several): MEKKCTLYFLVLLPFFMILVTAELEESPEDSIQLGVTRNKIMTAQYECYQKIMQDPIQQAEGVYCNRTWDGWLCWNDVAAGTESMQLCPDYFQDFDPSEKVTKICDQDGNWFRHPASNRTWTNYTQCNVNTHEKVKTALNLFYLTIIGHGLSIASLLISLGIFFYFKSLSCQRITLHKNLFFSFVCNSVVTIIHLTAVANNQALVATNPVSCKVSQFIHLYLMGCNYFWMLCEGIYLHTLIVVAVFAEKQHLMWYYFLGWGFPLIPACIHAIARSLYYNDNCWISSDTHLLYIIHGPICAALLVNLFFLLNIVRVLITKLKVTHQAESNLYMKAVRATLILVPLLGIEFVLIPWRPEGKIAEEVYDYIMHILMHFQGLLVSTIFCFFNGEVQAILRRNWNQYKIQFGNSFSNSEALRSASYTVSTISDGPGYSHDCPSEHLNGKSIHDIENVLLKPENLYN
Calcitonin gene-related peptide type 1 receptor (Homo sapiens), sequence (Q16602 whole entry): as the sequence (Q16602 whole entry, one chain of several) above

On to `CN1C[C@@](C)(c2cc(F)cc(F)c2)N(C/C=C/c2ccc3c(c2)C[C@@]2(C3)C(=O)Nc3ncccc32)C(=O)C12CCCC2`, for which the fraction unbound in data set [1] was 0.002. In data set [2], the Ki was determined as 0.094 nM. The molecule further showed a logD in data set [3] of 4.15. Also, the SUV was determined as 1 in [4] and 0.7 in data set [7]. In addition, in data set [5], the “Ratio AUC” value amounted to 0.53%. Besides, in data set [6], the Ratio is recorded as 1.4.

Regarding `O=C(CN1C(=O)C2(CCCC2)NC[C@H]1c1cc(F)cc(F)c1)Nc1ccc2c(c1)C[C@@]1(C2)C(=O)Nc2ncccc21` [MK3207], the Papp in [8] came out at 28 ×10⁻⁶ cm/s. In the data set listed under Macaca mulatta, this molecule had a Bmax of 24 nM. For the same molecule, the logD in data set [3] worked out at 2.35. Moreover, the efflux ratio at 5 µM on MDR1 (ABCB1) was determined as 25. The “Ratio AUC” value in [5] amounted to 2.9%. Further, the Ratio in data set [9] is more than 1000.

Consider `CC1(C)NC[C@@](C)(c2cc(F)cc(F)c2)N(CC(=O)Nc2ccc3c(c2)C[C@@]2(C3)C(=O)Nc3ncccc32)C1=O`, for which the fraction unbound in data set [1] was found to be 0.333. Also, the Ki in [2] was 0.11 nM. In addition, the efflux ratio at 5 µM on MDR1 (ABCB1) is 20.

For the molecule `CN1C[C@@](C)(c2cc(F)cc(F)c2)N(CCCc2ccc3c(c2)C[C@@]2(C3)C(=O)Nc3ncccc32)C(=O)C12CCCC2`, the fraction unbound in [1] is 0.002. Besides, the Ki in data set [2] is 0.5 nM. Moreover, the logD in data set [3] amounted to 4.33. For the same molecule, the values for the SUV in [4] and in data set [7] were 0.8 and 0.6, respectively. In data set [6], the Ratio came out at 1.3.

For `CN1C[C@@](C)(c2cc(F)cc(F)c2)N(CC(=O)Nc2cnc3c(c2)C[C@@]2(C3)C(=O)Nc3ncccc32)C(=O)C12CCCC2`, in data set [2], the Ki was found to be 0.017 nM. Also, the efflux ratio at 5 µM at MDR1 (ABCB1) was found to be 14.

With `CN1C[C@@](C)(c2cc(F)cc(F)c2)N(CC(=O)Nc2ccc3c(c2)C[C@@]2(C3)C(=O)Nc3ncccc32)C(=O)C12CCCC2`, the apparent permeability coefficient (Papp) in data set [8] was determined as 25 ×10⁻⁶ cm/s. The fraction unbound in data set [1] turned out to be 0.043. The Ki in data set [2] amounted to 0.046 nM; in data set [12], 0.033 nM. For the same molecule, the IC50 in data set [10] was 0.39 nM; in data set [13], 0.097 nM. The Ratio IC50 in data set [11] amounted to 4. Moreover, the logD in [3] was 3.39. Moreover, the SUV in [4] stood at 1.7; in data set [7], 0.9. Besides, the efflux ratio at 5 µM at MDR1 (ABCB1) was found to be 1.7. The “Ratio AUC” value in data set [5] came to 3.12%. Moreover, in data set [6], the Ratio was 2.

For the molecule `CN1C[C@@](C)(c2cc(F)cc(F)c2)N(CCCc2cnc3c(c2)C[C@@]2(C3)C(=O)Nc3ncccc32)C(=O)C12CCCC2`, in data set [8], the Papp turned out to be 23 ×10⁻⁶ cm/s. In [1], this molecule registered a fraction unbound of 0.061. The Ki in data set [2] was 0.045 nM. The same molecule yielded a logD in [3] of 3.16. Also, the figures for the SUV in data set [4] and in data set [7] were 1 and 0.6, respectively. The efflux ratio at 5 µM on MDR1 (ABCB1) worked out at 1.8. The Ratio in [6] was found to be 1.7.

`CN1C[C@@](C)(c2cc(F)cc(F)c2)N(C/C=C/c2cnc3c(c2)C[C@@]2(C3)C(=O)Nc3ncccc32)C(=O)C12CCCC2`: the Papp in data set [8] is 21 ×10⁻⁶ cm/s. The molecule further yielded a fraction unbound in data set [1] of 0.051. The Ki in [2] was 0.021 nM. Further, the logD in data set [3] was found to be 3.36. Also, the SUV in [4] turned out to be 1.2; in data set [7], 0.7. Also, the efflux ratio at 5 µM on MDR1 (ABCB1) is 2. Further, the Ratio in data set [6] was found to be 1.7.

Consider `CN1C[C@@](C)(c2cc(F)cc(F)c2)N(CC#Cc2ccc3c(c2)C[C@@]2(C3)C(=O)Nc3ncccc32)C(=O)C12CCCC2`, for which the fraction unbound in [1] was 0.008. Moreover, the Ki in data set [2] is 0.11 nM. Also, the logD in [3] came to 4.11. For the same molecule, the figures for the SUV in data set [4] and in data set [7] were 1.1 and 0.7, respectively. The “Ratio AUC” value in data set [5] is on record as 0.99%. For the same molecule, in data set [6], the Ratio was determined as 1.6.

Consider `C[C@@]1(c2cc(F)cc(F)c2)CNC2(CCCC2)C(=O)N1CC(=O)Nc1ccc2c(c1)C[C@@]1(C2)C(=O)Nc2ncccc21`, for which the efflux ratio at 5 µM on MDR1 (ABCB1) was found to be 9.3. Also, in data set [5], the “Ratio AUC” value is on record as 6.61%.

With `CC1(C)NC[C@@H](c2cc(F)cc(F)c2)N(CC(=O)Nc2ccc3c(c2)C[C@@]2(C3)C(=O)Nc3ncccc32)C1=O`, the figures for the fraction unbound in data set [1] and in data set [14] were 0.429 and 0.1, respectively. The Ki in [2] is 0.034 nM. Moreover, on MDR1 (ABCB1), the efflux ratio at 5 µM was 33. In addition, the “Ratio AUC” value in data set [5] is reported as 4.35%.

With `CN1C[C@@](C)(c2cc(F)cc(F)c2)N(CC(=O)Nc2ccc3c(c2)C[C@@]2(C3)C(=O)Nc3ncccc32)C(=O)C1(C)C`, the Papp in data set [8] came to 29 ×10⁻⁶ cm/s. Further, the results for the fraction unbound in [1] and in data set [14] were 0.117 and 0.4, respectively. Further, in [2], the Ki amounted to 0.056 nM. The results for the SUV in [4] and in data set [7] were 1.2 and 0.7, respectively. Further, on MDR1 (ABCB1), the efflux ratio at 5 µM was 2.8. In data set [5], the “Ratio AUC” value worked out at 4.79%. Moreover, the Ratio in data set [6] is 1.7.

With `CN1C[C@@](C)(c2cc(F)cc(F)c2)N(CC#Cc2cnc3c(c2)C[C@@]2(C3)C(=O)Nc3ncccc32)C(=O)C12CCCC2`, the Papp in data set [8] was determined as 17 ×10⁻⁶ cm/s. The molecule further had a fraction unbound in data set [1] of 0.031. Also, the Ki in data set [2] stood at 0.019 nM. In [3], this molecule returned a logD of 3.41. For the same molecule, the SUV in data set [4] was 1.3; in data set [7], 0.7. In addition, the efflux ratio at 5 µM on MDR1 (ABCB1) is 1.5. The “Ratio AUC” value in [5] amounted to 2.64%. For the same molecule, the Ratio in [6] is 1.9.

Take `O=C(N[C@@H]1CC[C@@H](c2cccc(F)c2F)CN(CC(F)(F)F)C1=O)N1CCC(n2c(=O)[nH]c3ncccc32)CC1` [TELCAGEPANT]: the fraction unbound in data set [1] worked out at 0.038. The efflux ratio at 5 µM at MDR1 (ABCB1) came to 24. Moreover, in data set [5], the “Ratio AUC” value amounted to 1.3%.

As to `CN1C[C@@H](c2cc(F)cc(F)c2)N(CC(=O)Nc2ccc3c(c2)C[C@@]2(C3)C(=O)Nc3ncccc32)C(=O)C1(C)C`, in [8], the Papp came out at 27 ×10⁻⁶ cm/s. The fraction unbound in data set [1] was determined as 0.205. For the same molecule, in [2], the Ki worked out at 0.022 nM. The SUV is on record as 0.7 in data set [4] and 0.5 in data set [7].

A word on the fraction unbound: it is the share of the substance not bound to proteins or other matrix. As a reminder, the Ki is a measure of affinity in units of concentration, obtained from inhibition or displacement. As a reminder, the logD is lipophilicity at a set pH, counting ionised and neutral species. Broadly, the Papp is the rate of passage across a membrane or cell layer, normalised by area and donor concentration. As usually defined, the efflux ratio is the permeability from basolateral to apical divided by that in the opposite direction, in the common usage. The term IC50 denotes the midpoint of a concentration-inhibition curve.
